{
  "source": "paper PMC5873441",
  "about": "(Diabetes, Obesity & Metabolism, 2018)",
  "key": {"[1]": {"assay": "Safety and tolerability of a single 0.5 mg dose", "format": "in vivo, human", "conditions": "single s.c. 0.5 mg", "method_in_brief": "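After one 0.5 mg s.c. thigh dose, participants stayed in-house ≥5 days, then had visits on days 7, 8, 15, 22 and 29 and follow-up on day 36. Monitoring covered adverse events, hypoglycaemic episodes, haematology, biochemistry (amylase, lipase), coagulation, calcitonin, urinalysis, vital signs, physical examination, ECG and fasting plasma glucose.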"}, "[2]": {"conditions": "cited from earlier work"}, "[3]": {"format": "in vivo, human", "method_in_brief": "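Adults with normal hepatic function or mild, moderate or severe impairment (Child–Pugh), matched for age, sex and weight, each got one 0.5 mg s.c. thigh injection by pen. Plasma was sampled from pre-dose to 840 h and stored at −20°C. Proteins were precipitated, then LC‐MS/MS (0.729–60.8 nmol/L, analogue internal standard). AUC by non-compartmental methods; CL/F = dose/AUC0‐∞. Group ratios vs normal, with 90% CI.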"}, "plasma protein (albumin)": {"system": "plasma protein (albumin)", "format": "in vitro ADME, human", "conditions": "surface plasmon resonance, in vitro on blood samples taken prior to dosing; across all hepatic function groups"}, "[4]": {"conditions": "human, single s.c. 0.5 mg, mild hepatic impairment, n = 8"}},
  "note": "Where two headings read alike, the source gives them in different places.",
  "data": [
    {"smiles": "CC[C@H](C)[C@H](NC(=O)[C@H](Cc1ccccc1)NC(=O)[C@H](CCC(=O)O)NC(=O)[C@H](CCCCNC(=O)COCCOCCNC(=O)COCCOCCNC(=O)CC[C@H](NC(=O)CCCCCCCCCCCCCCCCC(=O)O)C(=O)O)NC(=O)[C@H](C)NC(=O)[C@H](C)NC(=O)[C@H](CCC(N)=O)NC(=O)CNC(=O)[C@H](CCC(=O)O)NC(=O)[C@H](CC(C)C)NC(=O)[C@H](Cc1ccc(O)cc1)NC(=O)[C@H](CO)NC(=O)[C@H](CO)NC(=O)[C@@H](NC(=O)[C@H](CC(=O)O)NC(=O)[C@H](CO)NC(=O)[C@@H](NC(=O)[C@H](Cc1ccccc1)NC(=O)[C@@H](NC(=O)CNC(=O)[C@H](CCC(=O)O)NC(=O)C(C)(C)NC(=O)[C@@H](N)Cc1cnc[nH]1)[C@@H](C)O)[C@@H](C)O)C(C)C)C(=O)N[C@@H](C)C(=O)N[C@@H](Cc1c[nH]c2ccccc12)C(=O)N[C@@H](CC(C)C)C(=O)N[C@H](C(=O)N[C@@H](CCCNC(=N)N)C(=O)NCC(=O)N[C@@H](CCCNC(=N)N)C(=O)NCC(=O)O)C(C)C", "note": "[semaglutide]", "values": [
      {"measurement": "serious adverse events or events leading to participant withdrawal", "setting": "[1]; all groups", "result": "No serious adverse events"},
      {"measurement": "severe hypoglycaemic episodes", "setting": "[1]; all groups", "result": "No severe hypoglycaemic episodes"},
      {"measurement": "changes in vital signs, clinical laboratory assessments, physical examination or ECG", "setting": "[1]; normal or impaired hepatic function", "result": "No clinically relevant changes"},
      {"measurement": "exposure in people with renal impairment vs normal renal function", "setting": "[2]; after adjusting for specific baseline characteristics", "result": "comparable"},
      {"measurement": "administered dose excreted in urine as intact semaglutide", "setting": "[2]; human, radioactive‐labelled compound", "result": 3.1, "unit": "%"},
      {"measurement": "AUC0‐last, ER (90% CI) vs no impairment", "setting": "[3]; estimated ratio mild impairment/no impairment", "result": "0.96 (0.76, 1.20)"},
      {"measurement": "Cmax, ER (90% CI) vs no impairment", "setting": "[3]; estimated ratio mild impairment/normal function", "result": "0.99 (0.80, 1.23)"},
      {"measurement": "AUC0‐∞, ER (90% CI) vs no impairment", "setting": "[3]; estimated ratio mild impairment/normal function, single s.c. 0.5 mg", "result": "0.95 (0.77, 1.16)"},
      {"measurement": "AUC0‐last, ER (90% CI) vs no impairment", "setting": "[3]; estimated ratio moderate impairment/no impairment", "result": "1.03 (0.92, 1.15)"},
      {"measurement": "Cmax, ER (90% CI) vs no impairment", "setting": "[3]; estimated ratio moderate impairment/normal function", "result": "1.02 (0.88, 1.18)"},
      {"measurement": "AUC0‐∞, ER (90% CI) vs no impairment", "setting": "[3]; estimated ratio moderate impairment/normal function, single s.c. 0.5 mg", "result": "1.02 (0.93, 1.12)"},
      {"measurement": "AUC0‐last, ER (90% CI) vs no impairment", "setting": "[3]; estimated ratio severe impairment/no impairment", "result": "0.93 (0.77, 1.13)"},
      {"measurement": "Cmax, ER (90% CI) vs no impairment", "setting": "[3]; estimated ratio severe impairment/normal function", "result": "1.15 (0.89, 1.48)"},
      {"measurement": "AUC0‐∞, ER (90% CI) vs no impairment", "setting": "[3]; estimated ratio severe impairment/normal function, single s.c. 0.5 mg", "result": "0.97 (0.84, 1.12)"},
      {"measurement": "AUC0‐last, estimated mean", "setting": "[3]; human, single s.c. 0.5 mg, plasma LC-MS/MS, no hepatic impairment, n = 18", "result": 2731, "unit": "nmol^×h/L"},
      {"measurement": "AUC0‐last, estimated mean", "setting": "[3]; [4]", "result": 2621, "unit": "nmol^×h/L"},
      {"measurement": "Tmax, median", "setting": "[3]; [4]", "result": 65.9, "unit": "h"},
      {"measurement": "AUC0‐last, estimated mean", "setting": "[3]; human, single s.c. 0.5 mg, moderate hepatic impairment, n = 10", "result": 2807, "unit": "nmol^×h/L"},
      {"measurement": "AUC0‐last, estimated mean", "setting": "[3]; human, single s.c. 0.5 mg, severe hepatic impairment, n = 7", "result": 2539, "unit": "nmol^×h/L"},
      {"measurement": "CL/F, geometric mean (CV)", "setting": "[3]; total apparent clearance, CV in %, severe hepatic impairment, n = 7", "result": "0.043 (10.0) L/h"},
      {"measurement": "median fraction of unbound semaglutide", "setting": "plasma protein (albumin)", "result": "< 1", "unit": "%"}
    ]}
  ]
}
